Measurements taken from ChEMBL document CHEMBL4196179, “Synthesis and Pharmacological Evaluation of Noscapine-Inspired 5-Substituted Tetrahydroisoquinolines as Cytotoxic Agents” (J Med Chem, 2018).
Blank lines part the entries; values can stand above or below the compound they belong to. Active and inactive are the calls of the source. No cut-off for these calls is given here.

Tests used:
[1] = system: PANC-1; assay: Cell cycle arrest in human PANC1 cells assessed as increase in accumulation at G2/M phase at 10 uM after 18 hrs by Hoechst 33342 staining based FACS analysis relative to control; format: functional
How it was run: (§1)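 Cells seeded 48 h beforehand, treated 18 h with test compounds at 10 µM or vincristine at 100 nM, then trypsinised and stained with Hoechst 33342 for 60 min; FACS read at 450 nm; % G2/M increase calculated relative to 0.1% DMSO vehicle; mean ± SEM of three independent experiments.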

[2] = system: MCF7; assay: Cell cycle arrest in human MCF7 cells assessed as increase in accumulation at G2/M phase at 10 uM after 18 hrs by Hoechst 33342 staining based FACS analysis relative to control; format: functional; how it was run: as §1
[3] = Binding affinity to recombinant P-gp cys-less mutant (unknown origin) in proteoliposomes assessed as increase in ATP hydrolysis rate after 40 mins by colorimetric assay; parameters: species or system Homo sapiens
How it was run: (§2)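 P-gp expressed in High-Five insect cells via recombinant baculovirus, IMAC-purified and reconstituted into proteoliposomes; 0.1-0.5 µg incubated with 2 mM ATP and drug at 10^-9 to 10^-4 M for 40 min at 37 °C; liberated Pi measured colorimetrically; EC50 and extent of stimulation from dose-response fit against drug-free basal activity.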

[4] = species: Sus scrofa; assay: Inhibition of pig tubulin polymerization assessed as Vmax of tubulin polymerization at 10 uM after 60 mins turbidimetric analysis (reference value: 27 +/- 2 milliOD/min)
[5] = Absolute oral bioavailability in human at 150 mg; format: ADME, organism-based; settings: in vivo
[6] = species: Homo sapiens; assay: Ratio of nicardipine activity to test compound activity for inhibition of P-gp in human NCI/ADR-RES cells assessed as rate of calcein-AM accumulation; format: cell-based
How it was run: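 Rate of calcein accumulation in NCI/AdrRES cells (1 µM calcein-AM in HBSS, fluorescence versus time, slope by linear regression) with the P-gp modulator nicardipine, compared to the rate with test compound.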

[7] = system: NCI/ADR-RES; assay: Antiproliferative activity against human NCI/ADR-RES cells after 6 days by MTT assay; format: functional, cell-based; settings: 144 h
How it was run: (§3)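 Cells seeded overnight at 1500/well, then exposed to a range of concentrations for 6 d; viability by MTT (570 nm, background-subtracted, normalised to untreated control = 100%); EC50 from sigmoidal dose-response fit by non-linear least squares; mean ± SEM of at least 8 independent observations. MCF-7 in MEMα + 10% FBS; NCI/AdrRES in DMEM + 10% FCS with periodic 3 µM doxorubicin selection.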

[8] = Cytotoxicity against human Renal 1983 cells; format: functional, cell-based
[9] = system: PANC-1; assay: Cell cycle arrest in human PANC1 cells assessed as accumulation at G2/M phase at 10 uM after 18 hrs by Hoechst 33342 staining based FACS analysis (reference value: 13.7%); format: functional
[10] = system: HeLa; assay: Cytotoxicity against human HeLa cells; format: functional, cell-based
[11] = Terminal half life in human; format: ADME, organism-based; settings: in vivo, read-out: beta t1/2 (converted)
[12] = system: PANC-1; assay: Cell cycle arrest in human PANC1 cells assessed as accumulation at G1 phase at 10 uM after 18 hrs by Hoechst 33342 staining based FACS analysis (reference value: 70.7%); format: functional
[13] = species: Homo sapiens; assay: Binding affinity to recombinant P-gp cys-less mutant (unknown origin) in proteoliposomes assessed as increase in ATP hydrolysis rate at 10^-9 to 10^-4 M after 40 mins by colorimetric assay relative to basal control; how it was run: as §2
[14] = system: PANC-1; assay: Cell cycle arrest in human PANC1 cells assessed as accumulation at S phase at 10 uM after 18 hrs by Hoechst 33342 staining based FACS analysis (reference value: 11.1%); format: functional
[15] = system: MCF7; assay: Effect on calcein-AM accumulation in human wild type MCF7 cells at 1 uM by fluorescence assay; format: functional, cell-based
How it was run: (§4)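 Cells seeded at 2 × 10^3/well and grown 2 d, washed and placed in HBSS; test compound added at 2X in HBSS with DMSO ≤1% final, then calcein-AM at 1 µM final; intracellular fluorescence followed over time, rate taken as slope from linear regression.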

[16] = system: MCF7; assay: Cytotoxicity against human MCF7 cells; format: functional, cell-based
[17] = system: NCI/ADR-RES; assay: Inhibition of P-gp in human NCI/ADR-RES cells assessed as rate of calcein-AM accumulation at 1 uM by fluorescence assay; format: cell-based; how it was run: as §4
[18] = system: MCF7; assay: Antiproliferative activity against human MCF7 cells after 6 days by MTT assay; format: functional, cell-based; settings: MCF7, 144 h; how it was run: as §3
[19] = system: MCF7; assay: Cell cycle arrest in human MCF7 cells assessed as increase in accumulation at G2/M phase at 100 nM after 18 hrs by Hoechst 33342 staining based FACS analysis relative to control; format: functional; how it was run: as §1
[20] = system: PANC-1; assay: Cell cycle arrest in human PANC1 cells assessed as accumulation at S phase at 100 nM after 18 hrs by Hoechst 33342 staining based FACS analysis (reference value: 11.1%); format: functional
[21] = system: PANC-1; assay: Cell cycle arrest in human PANC1 cells assessed as accumulation at G2/M phase at 100 nM after 18 hrs by Hoechst 33342 staining based FACS analysis (reference value: 13.7%); format: functional
[22] = system: PANC-1; assay: Cell cycle arrest in human PANC1 cells assessed as accumulation at G1 phase at 100 nM after 18 hrs by Hoechst 33342 staining based FACS analysis (reference value: 70.7%); format: functional
[23] = system: PANC-1; assay: Cell cycle arrest in human PANC1 cells assessed as increase in accumulation at G2/M phase at 100 nM after 18 hrs by Hoechst 33342 staining based FACS analysis relative to control; format: functional; how it was run: as §1
[24] = species: Sus scrofa; assay: Stabilization of pig tubulin assessed as Vmax of tubulin polymerization at 10 uM after 60 mins turbidimetric analysis (reference value: 27 +/- 2 milliOD/min)
[25] = Ratio of IC50 for human NCI/ADR-RES cells to IC50 for human MCF7 cells; format: functional
How it was run: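 IC50 in doxorubicin-selected P-gp-expressing NCI/AdrRES cells divided by IC50 in parental MCF-7, each from 6 d MTT viability dose-response curves fitted by non-linear regression.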

SMILES: CCNC(=O)N1CCc2c(Br)c3c(c(OC)c2C1c1ccc(OC)cc1)OCO3 (stereo not given)
Activity [1]: 21%
Activity [2]: 18%

SMILES: CCNC(=O)N1CCc2c(Br)c3c(c(OC)c2C1c1cc(OC)c(OC)c(OC)c1)OCO3 (stereo not given)
Activity [1]: 2%
Activity [2]: 3%

SMILES: COc1cc(CC2c3c(c(Br)c4c(c3OC)OCO4)CCN2C)cc(OC)c1OC (stereo not given)
Activity [1]: -1%
Activity [2]: -8%

EC50 [3]: 69.7 µM
Vmax (milli optical density/minute) [4]: 20
bioavailability [5]: 30%
half-life [11]: 4.5 h
fold change (FC) [13]: 17.6
IC50 [18]: 18.8 µM
SMILES: COc1ccc2c(c1OC)C(=O)O[C@@H]2[C@H]1c2c(cc3c(c2OC)OCO3)CCN1C [NOSCAPINE]
Activity [1]: 16%
Ratio [6]: 4
IC50 [7]: 17.4 µM
IC50 [8]: 39 µM
Activity [9]: 16.1%
IC50 [10]: 25 µM
Activity [2]: 2%
Activity [12]: 69.3%
Activity [14]: 10.8%
Activity [15]: inactive
IC50 [16]: 42 µM
Activity [17]: 26.7 RFU/min

SMILES: COc1cc(C2c3c(c(Br)c4c(c3OC)OCO4)CCN2C)cc(OC)c1OC (stereo not given)
Activity [1]: 12%
Activity [2]: 48%

SMILES: COc1ccc2c(c1OC)CC1c3c(c(Br)c4c(c3OC)OCO4)CCN1C2 (stereo not given)
Activity [1]: 9%
Activity [2]: 28%

SMILES: COc1cccc(CC2c3c(c(Br)c4c(c3OC)OCO4)CCN2C)c1OC (stereo not given)
Activity [1]: 8%
Activity [2]: 32%

SMILES: CC[C@]1(O)C[C@H]2CN(CCc3c([nH]c4ccccc34)[C@@](C(=O)OC)(c3cc4c(cc3OC)N(C=O)[C@H]3[C@@](O)(C(=O)OC)[C@H](OC(C)=O)[C@]5(CC)C=CCN6CC[C@]43[C@@H]65)C2)C1 [VINCRISTINE]
Activity [19]: 283%
Activity [20]: 9.7%
Activity [21]: 64.1%
Activity [22]: 21.2%
Activity [23]: 265%

Vmax (milli optical density/minute) [24]: 76
SMILES: CC(=O)O[C@H]1C(=O)[C@@]2(C)[C@H]([C@H](OC(=O)c3ccccc3)[C@]3(O)C[C@H](OC(=O)[C@H](O)[C@@H](NC(=O)c4ccccc4)c4ccccc4)C(C)=C1C3(C)C)[C@]1(OC(C)=O)CO[C@@H]1C[C@@H]2O

SMILES: COc1c2c(c(Br)c3c1C(Cc1ccccc1)N(C)CC3)OCO2 (stereo not given)
Activity [1]: 13%
Activity [2]: 9%

IC50 [18]: 0.00036 µM
SMILES: CC[C@]1(O)C[C@@H]2CN(CCc3c([nH]c4ccccc34)[C@@](C(=O)OC)(c3cc4c(cc3OC)N(C)[C@H]3[C@@](O)(C(=O)OC)[C@H](OC(C)=O)[C@]5(CC)C=CCN6CC[C@]43[C@@H]65)C2)C1 [VINBLASTINE]
IC50 [7]: 0.096 µM
Ratio IC50 [25]: 267

SMILES: CCNC(=O)N1CCc2c(Br)c3c(c(OC)c2C1c1ccc(OC)c(OC)c1)OCO3 (stereo not given)
Activity [1]: 11%
Activity [2]: -6%

SMILES: COc1c2c(c(Br)c3c1C(c1ccccc1)N(C)CC3)OCO2 (stereo not given)
Activity [1]: -7%
Activity [2]: 18%
